Active and inactive are the calls of the source. The rule behind the calls is not given here.
Tests used:
Nucleic Acid [1] = assay: Binding affinity to F21T human telomeric DNA assessed as change in melting temperature at 1 uM by FRET assay; type: nucleic-acid assay
Summary of the method: (§1)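 FRET melting of dual-labelled probes (FAM/TAMRA): G-quadruplex F21T or hairpin duplex F10T, 0.2 µM, in 10 mM Tris-HCl pH 7.2 with 60 mM KCl, ligand 1 µM. Emission read at 530 nm (excitation 470 nm) every 1 °C from 37 to 99 °C, with a 30 s hold before each reading. ΔTm is taken relative to the annealed probe without ligand.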

Nucleic Acid [2] = assay: Binding affinity to F10T hairpin duplex DNA assessed as change in melting temperature at 1 uM by FRET assay; type: nucleic-acid assay; summary of the method: as §1
Nucleic Acid [3] = assay: Binding affinity to oligonucleotide HTG21 by florescence titration assay in presence of K+ solution; type: nucleic-acid assay
Summary of the method: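 Fluorescence titration at 25 °C in 10 mM Tris-HCl pH 7.2 with 100 mM KCl. HTG21 DNA added to ligand up to 0–2 µM final, with at least 10 min equilibration after each addition. Excitation at 343 or 353 nm depending on ligand. Binding constant Kb derived from the titration.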

[4] = Inhibition of human telomerase in human MCF7 cell free extract by TRAP-LIG assay
Summary of the method: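 TRAP-LIG: MCF-7 protein extract (500 ng) extends TS primer in TRAP buffer (pH 8.3, 68 mM KCl) with 125 µM dNTPs and ligand, 20 min at 30 °C. Product purified to remove ligand, then PCR-amplified with ACX primer for 35 cycles. Products resolved on 16% PAGE with silver staining; IC50 computed from band optical density.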

HL-60 [5] = assay: Induction of telomere shortening in human HL60 cells assessed as telomere length at 1.8 uM by telomeric restriction fragment assay; type: functional
Summary of the method: (§2)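 TRF length: HL60 or CA46 cells treated for 16 days with 0.9 or 1.8 µM ligand or 0.1% DMSO. Genomic DNA digested with HinfI/RsaI, run on 0.8% agarose, transferred to nylon membrane and baked at 120 °C for 20 min. Telomeric smears detected by Southern analysis.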

HL-60 [6] = assay: Cytotoxicity against human HL60 cells assessed as decrease in population doubling at 0.9 uM after 12 days; type: functional, cell-based
HL-60 [7] = assay: Induction of telomere shortening in human HL60 cells assessed as telomere length at 0.9 uM by telomeric restriction fragment assay; type: functional, cell-based; summary of the method: as §2
HL-60 [8] = assay: Cytotoxicity against human HL60 cells after 2 days by MTT assay; type: functional, cell-based; details: HL-60, 48 h
Summary of the method: (§3)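 MTT viability: HL60 or CA46 cells seeded at 1.0 × 10³ per well and exposed to a ligand concentration series for 48 h at 37 °C, 5% CO₂. MTT added for 4 h, then DMSO; absorbance read at 570 nm. Each dose tested in triplicate; IC50 taken from mean OD versus concentration curves.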

HL-60 [9] = assay: Cytotoxicity against human HL60 cells assessed as decrease in population doubling at 1.8 uM after 12 days; type: functional, cell-based
HL-60 [10] = assay: Cytotoxicity against human HL60 cells at 4.5 uM after 12 days; type: functional, cell-based
CA46 [11] = assay: Cytotoxicity against human CA46 cells assessed as decrease in population doubling at 0.9 uM after 12 days; type: functional, cell-based
Nucleic Acid [12] = assay: Binding affinity to HTG21 DNA assessed as induction of guanine-rich DNA to G-quadruplex structure formation; type: nucleic-acid assay
Summary of the method: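 CD titration: HTG21 5 µM in 10 mM Tris-HCl pH 7.2, without or with 100 mM KCl. Annealed at 90 °C for 5 min, cooled slowly, held at 4 °C overnight. Ligand added at 0–5 mol equiv at 25 °C with at least 13 min equilibration per addition. Spectra recorded 230–450 nm in a 4 mm quartz cuvette.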

CA46 [13] = assay: Induction of telomere shortening in human CA46 cells assessed as telomere length at 1.8 uM by telomeric restriction fragment assay; type: functional; summary of the method: as §2
CA46 [14] = assay: Induction of senescence in human CA46 cells assessed as beta galactosidase activity at 0.9 uM for 16 days; type: functional, cell-based
Summary of the method: (§4)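 SA-β-Gal staining: HL60 or CA46 cells treated continuously with 0.9 µM ligand or 0.1% DMSO for 16 days. Fixed in 2% formaldehyde/0.2% glutaraldehyde for 15 min, stained overnight at 37 °C with 1 mg/mL X-gal, then examined by light microscopy (×400). Repeated twice.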

CA46 [15] = assay: Cytotoxicity against human CA46 cells after 2 days by MTT assay; type: functional, cell-based; details: CA46, 48 h; summary of the method: as §3
HL-60 [16] = assay: Induction of senescence in human HL60 cells assessed as beta galactosidase activity at 0.9 uM for 16 days; type: functional, cell-based; summary of the method: as §4
HL-60 [17] = assay: Cytotoxicity against human HL60 cells at 4.5 uM after 8 days; type: functional, cell-based

SMILES | ΔTm (Nucleic Acid [1]) [°C] | ΔTm (Nucleic Acid [2]) [°C] | Kb (Nucleic Acid [3]) | IC50 [4] [µM] | Activity (Nucleic Acid [12]) | Activity (HL-60 [5]) [kilobase] | Activity (HL-60 [6]) | Activity (HL-60 [7]) | IC50 (HL-60 [8]) [µM] | Activity (HL-60 [9]) | Activity (HL-60 [10]) | Activity (CA46 [11]) | Activity (CA46 [13]) [kilobase] | Activity (CA46 [14]) | IC50 (CA46 [15]) [µM] | Activity (HL-60 [16]) | Activity (HL-60 [17])
CN(C)CCCNc1c2ccccc2nc2c1[nH]c1ccccc12 | 10.4 | 5.7 | – | – | – | – | – | – | – | – | – | – | – | – | – | – | –
O=C(CCN1CCCCC1)Nc1ccc(/C=C2\CCn3c2nc2ccc(NC(=O)CCN4CCCCC4)cc2c3=O)cc1 | 17.6 | 0.1 | 8.1 10^6 M-1 | 15.2 | – | – | – | – | – | – | – | – | – | – | – | – | –
O=C(CCN1CCCC1)Nc1ccc(/C=C2\CCn3c2nc2ccc(NC(=O)CCN4CCCC4)cc2c3=O)cc1 | 17.6 | 0.4 | 7.2 10^6 M-1 | 9 | – | – | – | – | – | – | – | – | – | – | – | – | –

Second part, led by results:

ΔTm (Nucleic Acid [1]) [°C] | ΔTm (Nucleic Acid [2]) [°C] | Kb (Nucleic Acid [3]) | IC50 [4] [µM] | Activity (Nucleic Acid [12]) | SMILES | Activity (HL-60 [5]) [kilobase] | Activity (HL-60 [6]) | Activity (HL-60 [7]) | IC50 (HL-60 [8]) [µM] | Activity (HL-60 [9]) | Activity (HL-60 [10]) | Activity (CA46 [11]) | Activity (CA46 [13]) [kilobase] | Activity (CA46 [14]) | IC50 (CA46 [15]) [µM] | Activity (HL-60 [16]) | Activity (HL-60 [17])
22 | 0 | 9.8 10^6 M-1 | 9.3 | – | O=C(CCN1CCCCC1)Nc1ccc(/C=C2\CCn3c2nc2cc(NC(=O)CCN4CCCCC4)ccc2c3=O)cc1 | – | – | – | – | – | – | – | – | – | – | – | –
21.9 | 0.1 | 10.1 10^6 M-1 | 7.8 | Active | O=C(CCN1CCCC1)Nc1ccc(/C=C2\CCn3c2nc2cc(NC(=O)CCN4CCCC4)ccc2c3=O)cc1 | 1.1 | Active | Active | 33 | Active | Active | Active | 2.3 | Active | 29 | Active | Active

— ChEMBL document CHEMBL1138466, “Isaindigotone derivatives: a new class of highly selective ligands for telomeric G-quadruplex DNA” (J Med Chem, 2009)
